System: Escherichia coli
Assay: Activity of Escherichia coli nitroreductase nfsB assessed as NADH oxidation per mg of protein
Settings: not given
Procedure, shortened: (§1)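 Substrate activity reported as the initial velocity of NADH oxidation (nmol/min/mg) with either E. coli nfsB or T. brucei nitroreductase (TbNTR). The reaction was followed by the change in absorbance at 340 nm.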

Compound | Activity [nmol/min]
Cc1cc(COP(N)(=O)N(CCCl)CCCl)ccc1[N+](=O)[O-] (stereo unspecified) | 894

System: V79
Assay: Antiproliferative activity against Chinese hamster V79 cells assessed as reduction in cell number after 72 hrs
Assay type: cell-based
Settings: Cricetulus griseus, V79, 72 h
Procedure, shortened: (§2)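 V79 cells carrying vector only served as the control line. The NTR+ line carried a bicistronic construct encoding E. coli nfsB with a puromycin selection marker. Cells were exposed to drug for 72 h. […] The ratio is IC50 in NTR− cells divided by IC50 in NTR+ cells.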

Compound | IC50 [µM]
NP(=O)(OCc1ccc([N+](=O)[O-])cn1)N(CCCl)CCCl (stereo unspecified) | 75
NP(=O)(OCc1ccc([N+](=O)[O-])cc1Cl)N(CCCl)CCCl (stereo unspecified) | 26
NP(=O)(OCc1ccc([N+](=O)[O-])cc1F)N(CCCl)CCCl (stereo unspecified) | 49
NP(=O)(OCc1ccc([N+](=O)[O-])cc1)N(CCBr)CCBr (stereo unspecified) | 6
NC(=O)c1cc([N+](=O)[O-])ccc1COP(N)(=O)N(CCCl)CCCl (stereo unspecified) | > 100
NP(=O)(OCc1c(F)cc([N+](=O)[O-])cc1F)N(CCCl)CCCl (stereo unspecified) | 17
NP(=O)(OCc1ccc([N+](=O)[O-])c(F)c1)N(CCCl)CCCl (stereo unspecified) | 48
NC(=O)Cc1cc([N+](=O)[O-])ccc1COP(N)(=O)N(CCCl)CCCl (stereo unspecified) | > 100
Cc1cc(COP(N)(=O)N(CCCl)CCCl)ccc1[N+](=O)[O-] (stereo unspecified) | 48
NP(=O)(OCc1ccc([N+](=O)[O-])cc1C(F)(F)F)N(CCCl)CCCl (stereo unspecified) | 50

System: V79
Assay: Antiproliferative activity against Chinese hamster V79 cells transfected with Escherichia coli nitroreductase nfsB assessed as reduction in cell number after 72 hrs
Assay type: functional, cell-based
Settings: Cricetulus griseus, V79, 72 h
Procedure, shortened: as §2

Compound | IC50 [µM]
NP(=O)(OCc1ccc([N+](=O)[O-])cn1)N(CCCl)CCCl (stereo unspecified) | 0.009
NP(=O)(OCc1ccc([N+](=O)[O-])cc1Cl)N(CCCl)CCCl (stereo unspecified) | 0.002
NP(=O)(OCc1ccc([N+](=O)[O-])cc1F)N(CCCl)CCCl (stereo unspecified) | 0.0004
NP(=O)(OCc1ccc([N+](=O)[O-])cc1)N(CCBr)CCBr (stereo unspecified) | 0.0001
NC(=O)c1cc([N+](=O)[O-])ccc1COP(N)(=O)N(CCCl)CCCl (stereo unspecified) | 0.04
NP(=O)(OCc1c(F)cc([N+](=O)[O-])cc1F)N(CCCl)CCCl (stereo unspecified) | 0.0008
NP(=O)(OCc1ccc([N+](=O)[O-])c(F)c1)N(CCCl)CCCl (stereo unspecified) | 0.003
NC(=O)Cc1cc([N+](=O)[O-])ccc1COP(N)(=O)N(CCCl)CCCl (stereo unspecified) | 0.05
Cc1cc(COP(N)(=O)N(CCCl)CCCl)ccc1[N+](=O)[O-] (stereo unspecified) | 0.003
NP(=O)(OCc1ccc([N+](=O)[O-])cc1C(F)(F)F)N(CCCl)CCCl (stereo unspecified) | 0.004

System: V79
Assay: Ratio of IC50 for Chinese hamster V79 cells to IC50 for Chinese hamster V79 cells transfected with Escherichia coli nitroreductase nfsB
Set-up: species or system Cricetulus griseus
Settings: not given
Procedure, shortened: as §2

Compound | Ratio IC50
NP(=O)(OCc1ccc([N+](=O)[O-])cn1)N(CCCl)CCCl (stereo unspecified) | 8333
NP(=O)(OCc1ccc([N+](=O)[O-])cc1Cl)N(CCCl)CCCl (stereo unspecified) | 13100
NP(=O)(OCc1ccc([N+](=O)[O-])cc1F)N(CCCl)CCCl (stereo unspecified) | 122750
NP(=O)(OCc1ccc([N+](=O)[O-])cc1)N(CCBr)CCBr (stereo unspecified) | 60000
NC(=O)c1cc([N+](=O)[O-])ccc1COP(N)(=O)N(CCCl)CCCl (stereo unspecified) | >2500
NP(=O)(OCc1c(F)cc([N+](=O)[O-])cc1F)N(CCCl)CCCl (stereo unspecified) | 20880
NP(=O)(OCc1ccc([N+](=O)[O-])c(F)c1)N(CCCl)CCCl (stereo unspecified) | 16000
NC(=O)Cc1cc([N+](=O)[O-])ccc1COP(N)(=O)N(CCCl)CCCl (stereo unspecified) | >2000
Cc1cc(COP(N)(=O)N(CCCl)CCCl)ccc1[N+](=O)[O-] (stereo unspecified) | 16000
NP(=O)(OCc1ccc([N+](=O)[O-])cc1C(F)(F)F)N(CCCl)CCCl (stereo unspecified) | 12500

System: SK-OV-3
Assay: Antiproliferative activity against human SKOV3 cells after 18 hrs assessed as reduction in cell number
Assay type: functional, cell-based
Settings: SK-OV-3, 18 h
Procedure, shortened: (§3)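 Untransfected parental SKOV3 cells were compared with SKOV3 cells expressing E. coli nfsB. Drug exposure lasted 18 h. […] The ratio is IC50 in NTR− cells divided by IC50 in NTR+ cells.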

Compound | IC50 [µM]
NP(=O)(OCc1ccc([N+](=O)[O-])cc1Cl)N(CCCl)CCCl (stereo unspecified) | 140
NP(=O)(OCc1ccc([N+](=O)[O-])cc1F)N(CCCl)CCCl (stereo unspecified) | 266
NP(=O)(OCc1ccc([N+](=O)[O-])cc1)N(CCBr)CCBr (stereo unspecified) | 1100
NC(=O)c1cc([N+](=O)[O-])ccc1COP(N)(=O)N(CCCl)CCCl (stereo unspecified) | > 100
NP(=O)(OCc1c(F)cc([N+](=O)[O-])cc1F)N(CCCl)CCCl (stereo unspecified) | 257
NP(=O)(OCc1ccc([N+](=O)[O-])c(F)c1)N(CCCl)CCCl (stereo unspecified) | 246
NC(=O)Cc1cc([N+](=O)[O-])ccc1COP(N)(=O)N(CCCl)CCCl (stereo unspecified) | > 100
Cc1cc(COP(N)(=O)N(CCCl)CCCl)ccc1[N+](=O)[O-] (stereo unspecified) | 477
NP(=O)(OCc1ccc([N+](=O)[O-])cc1C(F)(F)F)N(CCCl)CCCl (stereo unspecified) | 172

System: SK-OV-3
Assay: Antiproliferative activity against human SKOV3 cells transfected with Escherichia coli nitroreductase nfsB assessed as reduction in cell number after 18 hrs
Assay type: functional, cell-based
Settings: SK-OV-3, 18 h
Procedure, shortened: as §3

Compound | IC50 [µM]
NP(=O)(OCc1ccc([N+](=O)[O-])cc1Cl)N(CCCl)CCCl (stereo unspecified) | 0.12
NP(=O)(OCc1ccc([N+](=O)[O-])cc1F)N(CCCl)CCCl (stereo unspecified) | 0.08
NP(=O)(OCc1ccc([N+](=O)[O-])cc1)N(CCBr)CCBr (stereo unspecified) | 0.09
NC(=O)c1cc([N+](=O)[O-])ccc1COP(N)(=O)N(CCCl)CCCl (stereo unspecified) | 0.8
NP(=O)(OCc1c(F)cc([N+](=O)[O-])cc1F)N(CCCl)CCCl (stereo unspecified) | 0.17
NP(=O)(OCc1ccc([N+](=O)[O-])c(F)c1)N(CCCl)CCCl (stereo unspecified) | 0.21
NC(=O)Cc1cc([N+](=O)[O-])ccc1COP(N)(=O)N(CCCl)CCCl (stereo unspecified) | 1.1
Cc1cc(COP(N)(=O)N(CCCl)CCCl)ccc1[N+](=O)[O-] (stereo unspecified) | 0.45
NP(=O)(OCc1ccc([N+](=O)[O-])cc1C(F)(F)F)N(CCCl)CCCl (stereo unspecified) | 0.31

System: SK-OV-3
Assay: Ratio of IC50 for human SKOV3 cells to IC50 for human SKOV3 cells transfected with Escherichia coli nitroreductase nfsB
Assay type: functional
Settings: not given
Procedure, shortened: as §3

Compound | Ratio IC50
NP(=O)(OCc1ccc([N+](=O)[O-])cc1Cl)N(CCCl)CCCl (stereo unspecified) | 1120
NP(=O)(OCc1ccc([N+](=O)[O-])cc1F)N(CCCl)CCCl (stereo unspecified) | 3290
NP(=O)(OCc1ccc([N+](=O)[O-])cc1)N(CCBr)CCBr (stereo unspecified) | 12244
NC(=O)c1cc([N+](=O)[O-])ccc1COP(N)(=O)N(CCCl)CCCl (stereo unspecified) | >125
NP(=O)(OCc1c(F)cc([N+](=O)[O-])cc1F)N(CCCl)CCCl (stereo unspecified) | 1520
NP(=O)(OCc1ccc([N+](=O)[O-])c(F)c1)N(CCCl)CCCl (stereo unspecified) | 1200
NC(=O)Cc1cc([N+](=O)[O-])ccc1COP(N)(=O)N(CCCl)CCCl (stereo unspecified) | >90
Cc1cc(COP(N)(=O)N(CCCl)CCCl)ccc1[N+](=O)[O-] (stereo unspecified) | 1060
NP(=O)(OCc1ccc([N+](=O)[O-])cc1C(F)(F)F)N(CCCl)CCCl (stereo unspecified) | 570

System: Trypanosoma brucei
Assay: Activity of Trypanosoma brucei NTR assessed as NADH oxidation per mg of protein
Settings: not given
Procedure, shortened: as §1

Compound | Activity [nmol/min]
NP(=O)(OCc1c(F)cc([N+](=O)[O-])cc1F)N(CCCl)CCCl (stereo unspecified) | 1450
NP(=O)(OCc1ccc([N+](=O)[O-])c(F)c1)N(CCCl)CCCl (stereo unspecified) | 1120
Cc1cc(COP(N)(=O)N(CCCl)CCCl)ccc1[N+](=O)[O-] (stereo unspecified) | 158

System: Trypanosoma brucei
Assay: Trypanocidal activity against of Trypanosoma brucei bloodstream trypomastigote forms assessed as inhibition of parasite growth
Assay type: functional, organism-based
Settings: not given

Compound | IC50 [µM]
NP(=O)(OCc1ccc([N+](=O)[O-])cc1Cl)N(CCCl)CCCl (stereo unspecified) | 9.14
NP(=O)(OCc1ccc([N+](=O)[O-])cc1F)N(CCCl)CCCl (stereo unspecified) | 9.54
NP(=O)(OCc1c(F)cc([N+](=O)[O-])cc1F)N(CCCl)CCCl (stereo unspecified) | 0.99
NP(=O)(OCc1ccc([N+](=O)[O-])c(F)c1)N(CCCl)CCCl (stereo unspecified) | > 10
Cc1cc(COP(N)(=O)N(CCCl)CCCl)ccc1[N+](=O)[O-] (stereo unspecified) | > 10
NP(=O)(OCc1ccc([N+](=O)[O-])cc1C(F)(F)F)N(CCCl)CCCl (stereo unspecified) | 7.97

System: Leishmania major
Assay: Trypanocidal activity against Leishmania major promastigote forms infected in sandfly gut assessed as inhibition of parasite growth
Assay type: functional, organism-based
Settings: not given

Compound | IC50 [µM]
NP(=O)(OCc1ccc([N+](=O)[O-])cn1)N(CCCl)CCCl (stereo unspecified) | 8.3
NP(=O)(OCc1ccc([N+](=O)[O-])cc1Cl)N(CCCl)CCCl (stereo unspecified) | 3.1
NP(=O)(OCc1ccc([N+](=O)[O-])cc1F)N(CCCl)CCCl (stereo unspecified) | 4.72
NP(=O)(OCc1c(F)cc([N+](=O)[O-])cc1F)N(CCCl)CCCl (stereo unspecified) | 1.29
NP(=O)(OCc1ccc([N+](=O)[O-])c(F)c1)N(CCCl)CCCl (stereo unspecified) | 9.05
Cc1cc(COP(N)(=O)N(CCCl)CCCl)ccc1[N+](=O)[O-] (stereo unspecified) | > 30
NP(=O)(OCc1ccc([N+](=O)[O-])cc1C(F)(F)F)N(CCCl)CCCl (stereo unspecified) | 5.88

System: SK-OV-3
Assay: Antiproliferative activity against human SKOV3 cells with mixed population of 25% NTR(+) cells and 75% NTR(-) cells assessed as bystander effect by measuring mixed population of NTR(+) and NTR (-) cells to produce an IC50 midway on log scale between those in either NTR(+) or NTR(-) cells alone after 18 hrs
Assay type: functional
Settings: not given
Procedure, shortened: (§4)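 Drug exposure lasted 18 h. BE50 is the percentage of NTR+ cells in the mix needed to give an IC50 at the log-scale (geometric) midpoint between the IC50s of pure NTR+ and pure NTR− cultures.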

Compound | Activity [%]
NP(=O)(OCc1ccc([N+](=O)[O-])cc1Cl)N(CCCl)CCCl (stereo unspecified) | 3.2
NP(=O)(OCc1ccc([N+](=O)[O-])cc1F)N(CCCl)CCCl (stereo unspecified) | 3.9
NP(=O)(OCc1c(F)cc([N+](=O)[O-])cc1F)N(CCCl)CCCl (stereo unspecified) | 9.2
NP(=O)(OCc1ccc([N+](=O)[O-])c(F)c1)N(CCCl)CCCl (stereo unspecified) | 4.2
NP(=O)(OCc1ccc([N+](=O)[O-])cc1C(F)(F)F)N(CCCl)CCCl (stereo unspecified) | 2.8

System: Trypanosoma brucei
Assay: Ratio of 4-nitrobenzyl phosphoramide mustard IC50 to compound IC50 for Trypanosoma brucei bloodstream trypomastigote forms
Assay type: functional
Settings: not given

Compound | Ratio IC50
NP(=O)(OCc1ccc([N+](=O)[O-])cc1Cl)N(CCCl)CCCl (stereo unspecified) | 425
NP(=O)(OCc1c(F)cc([N+](=O)[O-])cc1F)N(CCCl)CCCl (stereo unspecified) | 485

System: SK-OV-3
Assay: Antiproliferative activity against human SKOV3 cells with mixed population of 25% NTR(+) cells and 75% NTR(-) cells assessed as reduction in cell number after 18 hrs
Assay type: functional, cell-based
Settings: SK-OV-3, 18 h
Procedure, shortened: as §4

Compound | IC50 [µM]
NP(=O)(OCc1ccc([N+](=O)[O-])cc1Cl)N(CCCl)CCCl (stereo unspecified) | 0.54
NP(=O)(OCc1ccc([N+](=O)[O-])cc1F)N(CCCl)CCCl (stereo unspecified) | 0.37
NP(=O)(OCc1c(F)cc([N+](=O)[O-])cc1F)N(CCCl)CCCl (stereo unspecified) | 1.37
NP(=O)(OCc1ccc([N+](=O)[O-])c(F)c1)N(CCCl)CCCl (stereo unspecified) | 0.48
NP(=O)(OCc1ccc([N+](=O)[O-])cc1C(F)(F)F)N(CCCl)CCCl (stereo unspecified) | 1.01

Reference: ChEMBL document CHEMBL2157983 (Bioorg Med Chem Lett, 2011)
